{"data": "Results pooled from the literature", "target": "Activin receptor type-2B (ACVR2B, Homo sapiens, UniProt Q13705)", "note": "Each line is one published result; the experiments were not run side by side."}
{"Compound": "CN(CCCC(F)(F)F)c1nccc(-c2cnn3ncccc23)n1", "read-out": "binding", "concentration": "1 µM", "remaining binding": "100%"}
{"Compound": "c1cncc(-c2cccc(Nc3nccc(NC4CCCCC4)n3)c2)c1", "read-out": "binding", "method": "competition with immobilised ligand", "concentration": "10 µM", "remaining binding": "85%"}
{"Compound": "O=C(c1ccc(Nc2ncc(Cl)c(-c3ccc(Cl)s3)n2)cc1)N1CCC(N2CCCC2)CC1", "read-out": "binding", "method": "competition with immobilised ligand", "concentration": "1 µM", "remaining binding": "77%"}
{"Compound": "O=C1CCc2cc(Nc3cc(OC4CCOCC4)c([N+](=O)[O-])cc3Cl)ccc2N1", "read-out": "cell-free assay", "method": "competition with immobilised ligand", "concentration": "1 µM", "remaining binding": "89%"}
{"Compound": "CN(C)c1nccc(-c2cnn3ncccc23)n1", "read-out": "binding", "method": "competition with immobilised ligand", "concentration": "1 µM", "remaining binding": "85%"}
{"Compound": "FC(F)(F)Oc1cccc(-c2cnc3ccc(-c4ccncc4)nn23)c1", "read-out": "cell-free assay", "method": "competition with immobilised ligand", "concentration": "5 µM", "remaining binding": "46%"}
{"Compound": "CN(C)CC#Cc1ccc(OCCCc2sc(N3CCc4cccc(C(=O)Nc5nc6ccccc6s5)c4C3)nc2C(=O)O)c(F)c1", "read-out": "cell-free assay", "method": "competition with immobilised ligand", "concentration": "1 µM", "remaining binding": "100%"}
{"Compound": "C[C@@H]1CCN(c2nccc(-c3cnn4ncccc34)n2)C1", "read-out": "binding", "concentration": "1 µM", "remaining binding": "100%"}
{"Compound": "Cc1nc(C2CCN(C(=O)c3ccc(OC(F)(F)F)cc3N)CC2)c2ncc(N3CCN(C)CC3)cc2n1", "read-out": "cell-free assay", "method": "competition with immobilised ligand", "concentration": "1 µM", "remaining binding": "100%"}
{"Compound": "N[C@@H]1CCN(c2nccc(-c3cnn4ncccc34)n2)C1", "read-out": "binding", "concentration": "1 µM", "remaining binding": "100%"}
{"Compound": "COc1cnc(Nc2cccc(S(N)(=O)=O)c2)nc1N1CCN(c2ccccc2)CC1", "read-out": "binding", "method": "competition with immobilised ligand", "concentration": "1 µM", "remaining binding": "100%"}
{"Compound": "CO[C@@H](C)c1c(Nc2ccc([C@@H](N(C)C(=O)C3CCS(=O)(=O)CC3)C(F)(F)F)cc2)cnc2cc(Cl)nn12", "read-out": "cell-free assay", "method": "competition with immobilised ligand", "concentration": "1 µM", "remaining binding": "100%"}
{"Compound": "Cc1cnn2ncc(-c3ccnc(N(C)C)n3)c2c1", "read-out": "binding", "method": "competition with immobilised ligand", "concentration": "1 µM", "remaining binding": "100%"}
{"Compound": "O=C(c1ccc(Nc2nccc(-c3cc4ccccc4s3)n2)cc1)N1CCC(N2CCCC2)CC1", "read-out": "binding", "method": "competition with immobilised ligand", "concentration": "1 µM", "remaining binding": "88%"}
{"Compound": "CC(=O)N1CCC(c2ccc(C(=O)NC(=N)N)cc2C(F)(F)F)CC1", "read-out": "binding", "method": "competition with immobilised ligand", "concentration": "1 µM", "remaining binding": "100%"}
{"Compound": "Nc1ncc2c(n1)-c1c([nH]c3ccc(C#CC4CC4)cc13)CCCC2", "read-out": "binding", "method": "competition with immobilised ligand", "concentration": "1 µM", "remaining binding": "89%"}
{"Compound": "O=C(Nc1c[nH]nc1C(=O)NC1CCNCC1)c1cc(F)cc(F)c1", "read-out": "binding", "method": "competition with immobilised ligand", "concentration": "1 µM", "remaining binding": "100%"}
{"Compound": "CC1=C(C#N)C(c2ccc3c(c2)c(NC(=O)c2ccccc2C)nn3C)C(C#N)=C(C)N1", "read-out": "binding", "method": "competition with immobilised ligand", "concentration": "1 µM", "remaining binding": "100%"}
{"Compound": "COc1ccnn2ncc(-c3ccnc(N(C)C)n3)c12", "read-out": "binding", "concentration": "1 µM", "remaining binding": "100%"}
{"Compound": "O=C(NCCCN1CCOCC1)c1ccc(Nc2ncc(Cl)c(-c3ccc(Cl)s3)n2)cc1", "read-out": "binding", "method": "competition with immobilised ligand", "concentration": "1 µM", "remaining binding": "81%"}
